Calls of active or inactive are those of the source. The calls are words filed in the database; no cut-off is given here.
What was measured:
[1] = target: Signal transducer and activator of transcription 3 (Homo sapiens) (UniProt P40763); test: Inhibition of STAT3 upto 10 uM by Western blotting
Method in brief: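 Phosphotyrosine Stat3 levels in treated cells, tested up to 10 µM. Cells washed in ice-cold PBS, lysed in SDS sample buffer, equal protein run on SDS-PAGE and transferred to PVDF. Blots blocked in 5% nonfat milk/TBST, then phospho-Stat3 and β-tubulin antibodies at 4 °C overnight, secondary 2 h room temperature, ECL detection. IC50 derived.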

Bel-7402 [2] = test: Cytotoxicity against human Bel7402 cells upto 10 uM after 72 hrs by SRB assay; assay type: functional, cell-based
Method in brief: (§1)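 A549/ATCC (human non-small-cell lung) or BEL-7402 (human hepatocellular) cells plated 24 h before treatment, then continuously exposed to a range of concentrations for 72 h. Cells fixed and stained with sulforhodamine B, bound dye solubilized in 10 mM Tris, absorbance read at 565 nm. IC50 derived.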

A549 [3] = test: Cytotoxicity against human A549 cells upto 10 uM after 72 hrs by SRB assay; assay type: functional, cell-based; method in brief: as §1
Bel-7402 [4] = test: Cytotoxicity against human Bel7402 cells after 72 hrs by SRB assay; assay type: functional, cell-based; settings: Bel-7402, 72 h; method in brief: as §1
A549 [5] = test: Cytotoxicity against human A549 cells after 72 hrs by SRB assay; assay type: functional, cell-based; settings: A549, 72 h; method in brief: as §1

Signal transducer and activator of transcription 3 (Homo sapiens), sequence (P40763 whole entry): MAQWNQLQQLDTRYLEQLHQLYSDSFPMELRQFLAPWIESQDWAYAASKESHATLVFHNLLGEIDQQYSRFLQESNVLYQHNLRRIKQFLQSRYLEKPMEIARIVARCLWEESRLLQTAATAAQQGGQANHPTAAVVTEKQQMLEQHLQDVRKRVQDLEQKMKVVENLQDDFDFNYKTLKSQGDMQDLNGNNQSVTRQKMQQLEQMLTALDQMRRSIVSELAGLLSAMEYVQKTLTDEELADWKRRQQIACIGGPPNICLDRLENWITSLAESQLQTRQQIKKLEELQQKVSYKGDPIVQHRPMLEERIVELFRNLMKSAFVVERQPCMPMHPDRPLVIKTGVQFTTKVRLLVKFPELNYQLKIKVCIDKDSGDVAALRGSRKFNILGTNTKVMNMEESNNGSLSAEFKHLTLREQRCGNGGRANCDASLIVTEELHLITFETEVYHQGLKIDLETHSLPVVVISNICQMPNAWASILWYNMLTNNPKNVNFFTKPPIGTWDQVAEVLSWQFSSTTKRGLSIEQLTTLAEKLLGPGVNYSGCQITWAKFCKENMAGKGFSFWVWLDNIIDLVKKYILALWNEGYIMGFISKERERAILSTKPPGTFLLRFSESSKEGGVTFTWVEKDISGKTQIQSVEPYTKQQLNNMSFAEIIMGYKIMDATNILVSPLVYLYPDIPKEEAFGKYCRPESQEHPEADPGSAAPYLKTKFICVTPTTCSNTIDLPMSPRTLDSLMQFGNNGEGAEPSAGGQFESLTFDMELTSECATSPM

| Structure (SMILES) | inhibition [1] | Activity (Bel-7402 [2]) | Activity (A549 [3]) | IC50 (Bel-7402 [4]) [nM] | IC50 (A549 [5]) [nM] |
| --- | --- | --- | --- | --- | --- |
| CC1(C)C(=O)[C@@H](O)C[C@@H]2C1=CC[C@@H]1[C@@]2(C)C(=O)C[C@]2(C)[C@@H]([C@@](C)(O)C(=O)C[C@H](O)C(C)(C)O)[C@H](O)C[C@@]12C | inactive | inactive | inactive |  |  |
| C/C(=C\[C@@H]1C[C@](C)(O)[C@H]2[C@@H](C[C@@]3(C)[C@@H]4[C@@H](O)C=C5[C@@H](C[C@H](O[C@@H]6O[C@H](CO)[C@@H](O)[C@H](O)[C@H]6O)[C@H](O)C5(C)C)[C@]4(C)C(=O)C[C@]23C)O1)CO | inactive | inactive | inactive |  |  |
| CC(C)(O)CCC(=O)[C@](C)(O)[C@H]1[C@H](O)C[C@@]2(C)[C@@H]3CC=C4[C@@H](CC(=O)[C@H](O)C4(C)C)[C@]3(C)C(=O)C[C@]12C | inactive | inactive | inactive |  |  |
| CC(=O)OC(C)(C)/C=C/C(=O)[C@](C)(O)[C@H]1[C@H](O)C[C@@]2(C)[C@@H]3[C@@H](O)C=C4[C@@H](C[C@H](O)C(=O)C4(C)C)[C@]3(C)C(=O)C[C@]12C [7BETA-HYDROXYCUCURBITACIN B] | inactive |  |  | 7590 | 3210 |
| CC(C)(O)/C=C/C(=O)[C@](C)(O)[C@H]1[C@H](O)C[C@@]2(C)[C@@H]3CC=C4[C@@H](C[C@H](O)C(=O)C4(C)C)[C@]3(CO)C(=O)C[C@]12C | inactive | inactive | inactive |  |  |
| CC(=O)[C@H]1[C@H](O)C[C@@]2(C)[C@@H]3CC=C4[C@@H](C[C@H](O[C@@H]5O[C@H](CO)[C@@H](O)[C@H](O)[C@H]5O)C(=O)C4(C)C)[C@]3(C)C(=O)C[C@]12C | inactive | inactive | inactive |  |  |
| CC(C)=CCC[C@@H](C)[C@H]1CC[C@@]2(C)[C@@H]3CC=C4[C@H](CCCC4(C)C)[C@H]3C(=O)C[C@]12C | inactive | inactive | inactive |  |  |
| C/C(=C\[C@@H]1C[C@](C)(O)[C@H]2[C@@H](C[C@@]3(C)[C@@H]4[C@@H](O)C=C5[C@@H](C[C@H](O)[C@H](O)C5(C)C)[C@]4(C)C(=O)C[C@]23C)O1)CO | inactive | inactive | inactive |  |  |
| CC1(C)C(=O)[C@@H](O)C[C@@H]2C1=CC[C@@H]1[C@@]2(C)C(=O)C[C@]2(C)[C@@H]([C@@](C)(O)C(=O)CC(O)C(C)(C)O)[C@H](O)C[C@@]12C (some centres not stated) | inactive | inactive | inactive |  |  |
| CC(=O)OC(C)(C)/C=C/C(=O)[C@](C)(O)[C@H]1[C@H](O)C[C@@]2(C)[C@@H]3CC=C4[C@@H](C[C@H](O[C@@H]5O[C@H](CO)[C@@H](O)[C@H](O)[C@H]5O)C(=O)C4(C)C)[C@]3(CO)C(=O)C[C@]12C | inactive | inactive | inactive |  |  |
| CC(=O)[C@H]1[C@H](O)C[C@@]2(C)[C@@H]3CC=C4[C@@H](C[C@H](O)C(=O)C4(C)C)[C@]3(C)C(=O)C[C@]12C | inactive | inactive | inactive |  |  |
| CC(=O)OC(C)(C)/C=C/C(=O)[C@](C)(O)[C@H]1[C@H](O)C[C@@]2(C)[C@@H]3CC=C4[C@@H](C[C@H](O[C@@H]5O[C@H](CO)[C@@H](O)[C@H](O)[C@H]5O)C(=O)C4(C)C)[C@]3(C)C(=O)C[C@]12C | inactive | inactive | inactive |  |  |
| CC(=O)OC(C)(C)CCC(=O)[C@](C)(O)[C@H]1[C@H](O)C[C@@]2(C)[C@@H]3[C@@H](O)C=C4[C@@H](C[C@H](O)C(=O)C4(C)C)[C@]3(C)C(=O)C[C@]12C | inactive | inactive | inactive |  |  |
| CC(C)(O)CCC(=O)[C@](C)(O)[C@H]1[C@H](O)C[C@@]2(C)[C@@H]3CC=C4[C@@H](C[C@H](O)C(=O)C4(C)C)[C@]3(C)C(=O)C[C@]12C | inactive | inactive | inactive |  |  |
| CC(C)(O)/C=C/C(=O)[C@](C)(O)[C@H]1[C@H](O)C[C@@]2(C)[C@@H]3CC=C4[C@@H](C[C@H](O[C@@H]5O[C@H](CO)[C@@H](O)[C@H](O)[C@H]5O)C(=O)C4(C)C)[C@]3(C)C(=O)C[C@]12C | inactive | inactive | inactive |  |  |
| C/C(=C\C(O)C[C@](C)(O)[C@H]1[C@H](O)C[C@@]2(C)[C@@H]3CC=C4[C@@H](C[C@H](O)C(=O)C4(C)C)[C@]3(C)C(=O)C[C@]12C)CO (some centres not stated) | inactive | inactive | inactive |  |  |
| CC(=O)OC(C)(C)/C=C/C(=O)[C@](C)(O)[C@H]1[C@H](O)C[C@@]2(C)[C@@H]3CC=C4[C@@H](C[C@H](O)C(=O)C4(C)C)[C@]3(CO)C(=O)C[C@]12C [CUCURBITACIN A] | inactive |  |  | 300 | 400 |
| CC(=O)OC(C)(C)/C=C/C(=O)[C@](C)(O)[C@H]1[C@H](O)C[C@@]2(C)[C@@H]3CC=C4[C@H](C[C@H](O)C(=O)C4(C)C)[C@]3(C)C(=O)C[C@]12C [CUCURBITACIN B] |  |  |  | 8 | 10 |
| CC(=O)OC(C)(C)CCC(=O)[C@](C)(O)[C@H]1[C@H](O)C[C@@]2(C)[C@@H]3CC=C4[C@@H](C[C@H](O)C(=O)C4(C)C)[C@]3(C)C(=O)C[C@]12C | inactive | inactive | inactive |  |  |
| CC(=O)OC(C)(C)CCC(=O)[C@](C)(O)[C@H]1[C@H](O)C[C@@]2(C)[C@@H]3CC=C4[C@@H](CC(=O)[C@H](O)C4(C)C)[C@]3(C)C(=O)C[C@]12C | inactive | inactive | inactive |  |  |
| CC(C)(O)CCC(=O)[C@](C)(O)[C@H]1[C@H](O)C[C@@]2(C)[C@@H]3CC=C4[C@@H](C[C@H](O)C(=O)C4(C)C)[C@]3(CO)C(=O)C[C@]12C | inactive | inactive | inactive |  |  |

From ChEMBL document CHEMBL1152327, “Cucurbitane-type triterpenoids from the stems of Cucumis melo” (J Nat Prod, 2009)
